Data as given in ChEMBL document CHEMBL3808334, “Synthesis and in vitro evaluation of novel triazine analogues as anticancer agents and their interaction studies with bovine serum albumin” (Eur J Med Chem, 2016).

How the values were obtained:
Format in all cases: functional
[1] = Growth inhibition of human RPMI8226 cells assessed as cell growth at 10^-6 M incubated for 48 hrs by sulforhodamine B assay; conditions: RPMI-8226, 48 h, read-out: Activity
[2] = Growth inhibition of human OVCAR4 cells assessed as cell growth at 10^-5 M incubated for 48 hrs by sulforhodamine B assay; conditions: OVCAR-4, 48 h, read-out: Activity
[3] = Growth inhibition of human OVCAR3 cells assessed as cell growth at 10^-8 M incubated for 48 hrs by sulforhodamine B assay; conditions: OVCAR-3, 48 h, read-out: Activity
SK-MEL-28 = assay: Growth inhibition of human SK-MEL-28 cells assessed as cell growth at 10^-8 M incubated for 48 hrs by sulforhodamine B assay; conditions: SK-MEL-28, 48 h, read-out: Activity
MDA-MB-231 [4] = assay: Growth inhibition of human MDA-MB-231 cells assessed as cell growth at 10^-4 M incubated for 48 hrs by sulforhodamine B assay; conditions: MDA-MB-231, 48 h, read-out: Activity
MDA-MB-231 [5] = assay: Growth inhibition of human MDA-MB-231 cells assessed as cell growth at 10^-5 M incubated for 48 hrs by sulforhodamine B assay; conditions: MDA-MB-231, 48 h, read-out: Activity
NCI-H23 = assay: Growth inhibition of human NCI-H23 cells assessed as cell growth at 10^-8 M incubated for 48 hrs by sulforhodamine B assay; conditions: NCI-H23, 48 h, read-out: Activity
NCI-H460 [6] = assay: Growth inhibition of human NCI-H460 cells assessed as cell growth at 10^-6 M incubated for 48 hrs by sulforhodamine B assay; conditions: NCI-H460, 48 h, read-out: Activity
[7] = Growth inhibition of human OVCAR5 cells assessed as cell growth at 10^-5 M incubated for 48 hrs by sulforhodamine B assay; conditions: OVCAR-5, 48 h, read-out: Activity
NCI-H460 [8] = assay: Growth inhibition of human NCI-H460 cells assessed as cell growth at 10^-5 M incubated for 48 hrs by sulforhodamine B assay; conditions: NCI-H460, 48 h, read-out: Activity
T47D = assay: Growth inhibition of human T47D cells assessed as cell growth at 10^-7 M incubated for 48 hrs by sulforhodamine B assay; conditions: read-out: Activity
[9] = Growth inhibition of human SF268 cells assessed as cell growth at 10^-4 M incubated for 48 hrs by sulforhodamine B assay; conditions: SF-268, 48 h, read-out: Activity
EKVX = assay: Growth inhibition of human EKVX cells assessed as cell growth at 10^-5 M incubated for 48 hrs by sulforhodamine B assay; conditions: read-out: Activity
Method in brief: (§1)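 Cells seeded at 5,000–40,000/well according to doubling time and preincubated 24 h at 37 °C, 5% CO2. Time-zero plates were TCA-fixed. DMSO concentrate was diluted in medium with 50 µg/ml gentamicin to give five concentrations (10-fold or ½ log steps), then exposed 48 h. Cells were TCA-fixed, stained with 0.4% SRB and read at 515 nm. Percent growth was taken against time-zero and control; GI50, TGI and LC50 derived.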

[10] = Growth inhibition of human UACC257 cells assessed as cell growth at 10 uM incubated for 48 hrs by sulforhodamine B assay; conditions: UACC-257, 48 h, read-out: Activity
[11] = Growth inhibition of human DU145 cells assessed as cell growth at 10 uM incubated for 48 hrs by sulforhodamine B assay; conditions: DU-145, 48 h, read-out: Activity
Method in brief: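 Primary screen at one dose (10 µM) across 60 human cancer cell lines. Readout was growth percent relative to untreated control and time-zero.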

HT-29 [12] = assay: Growth inhibition of human HT-29 cells incubated for 48 hrs by sulforhodamine B assay; conditions: HT-29, 48 h
Method in brief: (§2)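 Cells were plated at 5,000–40,000 per well according to doubling time and preincubated 24 h at 37 °C in 5% CO2; time-zero plates were then TCA-fixed. Five concentrations (10-fold or ½-log dilutions, DMSO stock) were incubated 48 h. Cells were TCA-fixed, stained with 0.4% SRB and read at 515 nm. GI50 was taken where [(Ti−Tz)/(C−Tz)]×100 = 50.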

[13] = Growth inhibition of human SF295 cells assessed as cell growth at 10^-8 M incubated for 48 hrs by sulforhodamine B assay; conditions: SF-295, 48 h, read-out: Activity
[14] = Growth inhibition of human OVCAR8 cells assessed as cell growth at 10^-7 M incubated for 48 hrs by sulforhodamine B assay; conditions: OVCAR-8, 48 h, read-out: Activity
[15] = Growth inhibition of human HCT15 cells assessed as cell growth at 10^-7 M incubated for 48 hrs by sulforhodamine B assay; conditions: HCT-15, 48 h, read-out: Activity; method in brief: as §1
HT-29 [16] = assay: Growth inhibition of human HT-29 cells assessed as cell growth at 10^-6 M incubated for 48 hrs by sulforhodamine B assay; conditions: HT-29, 48 h, read-out: Activity
[17] = Growth inhibition of human SF268 cells assessed as cell growth at 10 uM incubated for 48 hrs by sulforhodamine B assay; conditions: SF-268, 48 h, read-out: Activity
[18] = Growth inhibition of human HOP62 cells assessed as cell growth at 10^-4 M incubated for 48 hrs by sulforhodamine B assay; conditions: HOP-62, 48 h, read-out: Activity
[19] = Growth inhibition of human HCC2998 cells assessed as cell growth at 10^-7 M incubated for 48 hrs by sulforhodamine B assay; conditions: HCC 2998, 48 h, read-out: Activity; method in brief: as §1
MCF7 = assay: Growth inhibition of human MCF7 cells incubated for 48 hrs by sulforhodamine B assay; conditions: MCF7, 48 h; method in brief: as §2
[20] = Growth inhibition of human SW620 cells assessed as cell growth at 10^-6 M incubated for 48 hrs by sulforhodamine B assay; conditions: SW-620, 48 h, read-out: Activity
[21] = Growth inhibition of human RPMI8226 cells assessed as cell growth at 10^-8 M incubated for 48 hrs by sulforhodamine B assay; conditions: RPMI-8226, 48 h, read-out: Activity
[22] = Growth inhibition of human Hs 578T cells assessed as cell growth at 10^-5 M incubated for 48 hrs by sulforhodamine B assay; conditions: read-out: Activity
M14 = assay: Growth inhibition of human M14 cells assessed as cell growth at 10^-8 M incubated for 48 hrs by sulforhodamine B assay; conditions: M14, 48 h, read-out: Activity
[23] = read-out: LC50 (the source's name)
[24] = read-out: pLC50 (the source's name) (converted)

SMILES	growth at 1 µM [1] [%]	growth at 10 µM [2] [%]	growth at 0.01 µM [3] [%]	growth at 0.01 µM (SK-MEL-28) [%]	growth at 100 µM (MDA-MB-231 [4]) [%]	growth at 10 µM (MDA-MB-231 [5]) [%]	growth at 0.01 µM (NCI-H23) [%]	growth at 1 µM (NCI-H460 [6]) [%]	growth at 10 µM [7] [%]	growth at 10 µM (NCI-H460 [8]) [%]	growth at 0.1 µM (T47D) [%]	growth at 100 µM [9] [%]	growth at 10 µM (EKVX) [%]	growth at 10 µM [10] [%]	growth at 10 µM [11] [%]	GI50 (HT-29 [12]; read-out: GI50) [nM]	TGI (HT-29 [12]; read-out: TGI) [nM]	GI50 (HT-29 [12]; read-out: pGI50 (converted)) [nM]	TGI (HT-29 [12]; read-out: pTGI (converted)) [nM]	growth at 0.01 µM [13] [%]	further results
c1ccc(-c2nc(Nc3ccc(-c4nc5ccccc5[nH]4)cc3)nc(N3CCOCC3)n2)cc1	54	-97	105	103	-60	-53	95	45	-73	-70	109	-78	-70	-56.4	-27.8	645	2190	646	2190	94	CC50 (HT-29 [12]; [23]): 6450 nM; CC50 (HT-29 [12]; [24]): 6460 nM; growth at 0.1 µM [14]: 104%; growth at 0.1 µM [15]: 92%; growth at 1 µM (HT-29 [16]): 36%; growth at 10 µM [17]: -43.4%; growth at 100 µM [18]: -62%; growth at 0.1 µM [19]: 97%; GI50 (MCF7; read-out: GI50): 877 nM; CC50 (MCF7; [23]): 8560 nM; TGI (MCF7; read-out: TGI): 2850 nM; GI50 (MCF7; read-out: pGI50 (converted)): 871 nM; CC50 (MCF7; [24]): 8510 nM; TGI (MCF7; read-out: pTGI (converted)): 2820 nM; growth at 1 µM [20]: 39%; growth at 0.01 µM [21]: 100%; growth at 10 µM [22]: -22%; growth at 0.01 µM (M14): 102%
Fc1ccc(-c2nc(Nc3ccc(-c4nc5ccccc5[nH]4)cc3)nc(N3CCOCC3)n2)cc1	77	3	102	101	-33	-35	94	97	-5	-22	93	-4	3	-27.6	38.5	2230	5390	2240	5370	93	CC50 (HT-29 [12]; [23]): > 100000 nM; CC50 (HT-29 [12]; [24]): > 100000 nM; growth at 0.1 µM [14]: 104%; growth at 0.1 µM [15]: 98%; growth at 1 µM (HT-29 [16]): 96%; growth at 10 µM [17]: 34.1%; growth at 100 µM [18]: -33%; growth at 0.1 µM [19]: 95%; GI50 (MCF7; read-out: GI50): 2590 nM; CC50 (MCF7; [23]): > 100000 nM; TGI (MCF7; read-out: TGI): > 100000 nM; GI50 (MCF7; read-out: pGI50 (converted)): 2570 nM; CC50 (MCF7; [24]): > 100000 nM; TGI (MCF7; read-out: pTGI (converted)): > 100000 nM; growth at 1 µM [20]: 100%; growth at 0.01 µM [21]: 100%; growth at 10 µM [22]: -13%; growth at 0.01 µM (M14): 97%
Clc1ccc(-c2nc(Nc3ccc(-c4nc5ccccc5[nH]4)cc3)nc(N3CCOCC3)n2)cc1	-20	-86	99	105	-22	-76	97	-45	-79	-73	92	-24	-80	-82.5	-94	228	523	229	525	97	growth at 0.1 µM [14]: 103%; growth at 0.1 µM [15]: 91%; growth at 1 µM (HT-29 [16]): -39%; growth at 10 µM [17]: -82.7%; growth at 100 µM [18]: -26%; growth at 0.1 µM [19]: 93%; GI50 (MCF7; read-out: GI50): 194 nM; TGI (MCF7; read-out: TGI): 490 nM; GI50 (MCF7; read-out: pGI50 (converted)): 195 nM; TGI (MCF7; read-out: pTGI (converted)): 490 nM; growth at 1 µM [20]: -72%; growth at 0.01 µM [21]: 100%; growth at 10 µM [22]: -47%; growth at 0.01 µM (M14): 94%
c1ccc2[nH]c(-c3ccc(Nc4nc(N5CCCCC5)nc(N5CCOCC5)n4)cc3)nc2c1	87	22	103	100	-16	-13	98	98	16	-26	94	-11	5	-19.3	39	2440	5560	2450	5620	94	CC50 (HT-29 [12]; [23]): > 100000 nM; CC50 (HT-29 [12]; [24]): > 100000 nM; growth at 0.1 µM [14]: 96%; growth at 0.1 µM [15]: 92%; growth at 1 µM (HT-29 [16]): 104%; growth at 10 µM [17]: 33.8%; growth at 100 µM [18]: -55%; growth at 0.1 µM [19]: 105%; GI50 (MCF7; read-out: GI50): 2400 nM; CC50 (MCF7; [23]): > 100000 nM; TGI (MCF7; read-out: TGI): 7900 nM; GI50 (MCF7; read-out: pGI50 (converted)): 2400 nM; CC50 (MCF7; [24]): > 100000 nM; TGI (MCF7; read-out: pTGI (converted)): 7940 nM; growth at 1 µM [20]: 96%; growth at 0.01 µM [21]: 97%; growth at 10 µM [22]: -6%; growth at 0.01 µM (M14): 95%
